Measurements published in ChEMBL document CHEMBL1138288, “2-phenylimidazopyridines, a new series of Golgi compounds with potent antiviral activity” (J Med Chem, 2007).
Active and inactive are the calls of the source. No cut-off for these calls is given here.

What was measured:
[1] = test system: Modoc virus; test: Antiviral activity against Modoc virus-infected HeLa-H1 cells; assay type: functional, organism-based
[2] = test system: Vaccinia virus; test: Antiviral activity against Vaccinia virus-infected Vero cells; assay type: functional, organism-based, Orthopoxvirus vaccinia
[3] = Selectivity ratio, IC50 HSV2-infected Vero cells to IC50 for inhibition of IgE production in antigen-sensitized BALB/c mouse spleen cells; assay type: functional
[4] = test system: San Angelo virus; test: Antiviral activity against San Angelo virus-infected Vero cells; assay type: functional, organism-based
[5] = test system: Vesicular stomatitis virus; test: Antiviral activity against VSV-infected Vero cells; assay type: functional, organism-based
[6] = Inhibition of IgE production in antigen-sensitized BALB/c mouse spleen cells; assay type: functional, tissue-based
[7] = Selectivity ratio, IC50 for vaccinia virus-infected Vero cells to IC50 for inhibition of IgE production in antigen-sensitized BALB/c mouse spleen cells; assay type: functional
[8] = test system: California encephalitis virus; test: Antiviral activity against California encephalitis virus-infected Vero cells; assay type: functional, cell-based
[9] = test system: Enterovirus; test: Antiviral activity against Rhinovirus-infected HeLa-H1 cells; assay type: functional, organism-based
[10] = test system: Murine hepatitis virus; test: Antiviral activity against mouse hepatitis virus-infected NCTC clone-1469 cells; assay type: functional, organism-based
Method in brief: (§1)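 Cells were seeded at about 50 000/well and infected 24 h later at MOI 0.1 or less, with drug added alongside. Once infectivity was evident, cells were washed and stained with methylene blue/carbol fuchsin in methanol for 10 min at room temperature.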

[11] = test system: Simian virus 40; test: Antiviral activity against SV40-infected Vero cells; assay type: functional, organism-based; conditions: Betapolyomavirus macacae; method in brief: as §1
[12] = test system: Human alphaherpesvirus 2; test: Antiviral activity against HSV2-infected Vero cells; assay type: functional, organism-based
[13] = test system: Human alphaherpesvirus 2; test: Antiviral activity against HSV2 MS-infected IAF/HA-HO guinea pig assessed as suppression of vesicle formation at 2% applied topically four times a day for 3 days; assay type: functional, organism-based
Method in brief: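 Six hairless guinea pigs were each inoculated at three back sites with HSV-2 MS strain. Sites received drug at 2% in vehicle, vehicle alone, or nothing, rotated between sites so each animal was its own control. Vehicle was 38% Gelucire 44/14, 38% PEG 400, 10% Tween 80 and 10% N-methylpyrrolidinone. Dosing was topical, four times daily at about 2.5 h intervals. Vesicle formation was assessed on day 4 after inoculation.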

[14] = California encephalitis virus, Vero

Row | SMILES | IC50 [1] [nM] | IC50 ([2]; Orthopoxvirus vaccinia, Vero) [nM] | Ratio IC50 [3] | IC50 ([4]; San Angelo virus, Vero) [nM] | IC50 [5] [nM] | IC50 ([6]; Mus musculus, BALB/c, Spleen) [nM] | Ratio IC50 [7] | IC50 [8, 14] [nM] | IC50 ([9]; Enterovirus, HeLa H1) [nM] | IC50 ([10]; Murine coronavirus) [nM] | IC50 [11] [nM] | IC50 ([12]; Human alphaherpesvirus 2, Vero) [nM] | Activity [13] | IC50 ([2]; vero) [nM] | IC50 ([4]; vero) [nM] | IC50 [6] [nM] | IC50 ([8]; vero) [nM] | IC50 ([9]; hela-h1) [nM] | IC50 [10] [nM] | IC50 ([12]; vero) [nM]
1 | CC(=O)OC1C2CC3CC1CC(C(=O)Nc1ccc(-c4nc5cc(C(=O)Nc6ccccn6)ccc5[nH]4)cc1)(C3)C2 (configuration not stated) | 200 | 1500 | >100 | 60 | > 2000 | 10 | >100 | 130 | 200 | > 600 | > 2000 | 1000 | – | – | – | – | – | – | – | –
2 | CC(=O)OC1CCC(C(=O)Nc2ccc(-c3nc4cc(NC(=O)C5CCC(OC(C)=O)CC5)ccc4[nH]3)cc2)CC1 (configuration not stated) | > 600 | > 2000 | – | > 2000 | 1000 | 1000 | – | > 2000 | > 2000 | > 600 | 1500 | > 2000 | – | – | – | – | – | – | – | –
3 | O=C1C2CC3CC1CC(C(=O)Nc1ccc(-c4nc5cc(NC(=O)C67CC8CC(C6)C(=O)C(C8)C7)ncc5[nH]4)cc1)(C3)C2 | > 600 | > 2000 | – | 200 | > 2000 | 45 | – | 200 | > 2000 | > 600 | 1000 | > 2000 | – | – | – | – | – | – | – | –
4 | O=C(Nc1ccc(-c2nc3cc(C(=O)NC45CC6CC(C4)C(=O)C(C6)C5)ncc3[nH]2)cc1)c1ccc(Cl)cc1 | > 600 | 40 | – | 135 | 1000 | 0.15 | – | 200 | 20 | 100 | > 2000 | 40 | – | – | – | – | – | – | – | –
5 | O=C(Nc1ccc(-c2nc3cc(NC(=O)C45CC6CC(CC(C6)C4)C5)ncc3[nH]2)cc1)C12CC3CC(CC(C3)C1)C2 | 20 | 10 | – | 6 | > 2000 | 1 | – | 6 | 10 | 8 | > 2000 | 5 | Active | – | – | – | – | – | – | –
6 | O=C(Nc1ccc(-c2nc3cc(NC(=O)C4CCCCC4)ccc3[nH]2)cc1)c1ccc(Cl)c(Cl)c1 | 20 | 600 | – | 60 | > 2000 | 3 | – | 200 | 200 | 20 | > 2000 | 60 | – | – | – | – | – | – | – | –
7 | O=C(Nc1ccccn1)c1cc2nc(-c3ccc(NC(=O)C45CC6CC(CC(C6)C4)C5)cc3)[nH]c2cn1 | 600 | 1500 | – | 40 | > 2000 | 120 | – | 40 | 200 | 50 | > 2000 | 600 | – | – | – | – | – | – | – | –
8 | O=C(Nc1ccc(-c2nc3cc(NC(=O)C4CCCCC4)ncc3[nH]2)cc1)C1CCCCC1 | 6 | 60 | – | 20 | > 2000 | 1.5 | – | 60 | 60 | 15 | > 2000 | 20 | – | – | – | – | – | – | – | –
9 | O=C(Nc1ccc(-c2nc3cc(C(=O)NC45CC6CC(CC(C6)C4)C5)ncc3[nH]2)cc1)c1ccc(Cl)cc1 | 20 | 40 | – | 20 | > 2000 | 3 | – | 60 | 400 | 60 | > 2000 | 20 | – | – | – | – | – | – | – | –
10 | O=C(Nc1ccccn1)c1ccc2[nH]c(-c3ccc(NC(=O)C45CC6CC(CC(C6)C4)C5)cc3)nc2c1 (stereo in doubt; 1d) | – | – | 25 | – | – | – | 25 | – | – | – | – | – | – | 300 | 200 | 12 | 200 | 200 | 30 | 300
11 | O=C(Nc1ccc(-c2nc3cc(NC(=O)C45CC6CC(CC(C6)C4)C5)ncc3[nH]2)cc1)C12CC3CC(C1)C(O)C(C3)C2 (configuration not stated) | 20 | 120 | – | 60 | 1000 | 1 | – | 200 | 10 | 20 | > 2000 | 60 | – | – | – | – | – | – | – | –
